Our source for the Activity values is ChEMBL document CHEMBL3244009, “Potential steroidal antiestrogens” (1977).

In assay [1] the target is T1, Estrogen receptor (Mus musculus) (UniProt P19785).
T1 sequence (whole entry): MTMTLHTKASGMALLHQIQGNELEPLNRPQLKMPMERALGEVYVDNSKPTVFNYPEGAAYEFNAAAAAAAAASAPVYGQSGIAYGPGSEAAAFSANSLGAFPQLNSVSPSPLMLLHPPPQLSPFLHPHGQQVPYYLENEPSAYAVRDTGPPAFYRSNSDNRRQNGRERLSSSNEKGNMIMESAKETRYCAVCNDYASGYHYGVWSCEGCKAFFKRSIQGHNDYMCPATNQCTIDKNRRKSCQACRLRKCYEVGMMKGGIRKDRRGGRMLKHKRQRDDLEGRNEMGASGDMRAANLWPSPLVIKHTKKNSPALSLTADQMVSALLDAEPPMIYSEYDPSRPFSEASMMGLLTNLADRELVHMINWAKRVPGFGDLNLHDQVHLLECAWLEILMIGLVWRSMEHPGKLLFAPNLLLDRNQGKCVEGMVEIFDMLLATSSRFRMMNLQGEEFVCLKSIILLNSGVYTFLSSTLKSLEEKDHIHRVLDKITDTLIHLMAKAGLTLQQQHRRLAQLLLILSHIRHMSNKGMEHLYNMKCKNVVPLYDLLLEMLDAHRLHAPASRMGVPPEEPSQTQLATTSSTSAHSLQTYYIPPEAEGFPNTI
In words: Displacement of [6,7-3H]-17beta-estadiol from estrogen receptor in Tuck No. 1 mouse uterine cytosol at 10 molar ratio of compound/radioligand incubated 15 mins prior to radioligand addition measured after 1 hr by liquid scintillation counting relative to control. Conditions: Uterus. An outline of the steps: (§1)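 Uterine cytosol is the 105 000g, 1 h, 4-5 °C supernatant of homogenates from mice ovariectomized one week earlier, prepared in Tris 0.01 M pH 7.4 with EDTA and DTT. Compound is preincubated with cytosol 15 min at 5-7 °C, then [6,7-3H]-estradiol (0.5 × 10^-12 g mol) is added for 1 h. Samples are run on 10-30% sucrose gradients. Inhibition is calculated from 8S-peak cpm normalized to total cpm versus control.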

Assay [2] relates to Mus musculus. In words: Antiestrogenic activity in immature Tuck No. 1 mouse assessed as reduction of 17beta-estradiol-induced mean uterine weight at 100 molar ratio of compound/17beta-estradiol, sc qd for 3 days (reference value: 25.5 +/- 1.9 mg). It is filed as functional.
Assay [3] has as its system Rattus norvegicus. Description: Antiestrogenic activity in immature Wistar rat assessed as reduction of 17beta-estradiol-induced mean uterine weight at 3.16 molar ratio of compound/17beta-estradiol, sc qd for 3 days (reference value: 64.4 +/- 3.5 mg). It is filed as functional. In outline: (§2)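 Immature Wistar rats, randomized into groups of 5-6, injected sc daily for 3 days with arachis oil vehicle, 17β-estradiol alone or estradiol plus test compound. Estradiol and compound are given as two separate injections. Estradiol total dose […]. Read-out is uterine weight, reported as mean ± SEM in mg.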

Assay [4] relates to Rattus norvegicus. In words: Antiestrogenic activity in immature Wistar rat assessed as reduction of 17beta-estradiol-induced mean uterine weight at 200 molar ratio of compound/17beta-estradiol, sc qd for 3 days (reference value: 64.4 +/- 3.5 mg). It is filed as functional. An outline of the steps: as §2
The test system of assay [5] is Mus musculus. In words: Antiestrogenic activity in immature Tuck No. 1 mouse assessed as reduction of 17beta-estradiol-induced mean uterine weight at 1000 molar ratio of compound/17beta-estradiol, sc qd for 3 days (reference value: 25.5 +/- 1.9 mg). It is filed as functional.
Assay [6] has as its target T1, Estrogen receptor (Mus musculus). In words: Displacement of [6,7-3H]-17beta-estadiol from estrogen receptor in Tuck No. 1 mouse uterine cytosol at 1000 molar ratio of compound/radioligand incubated 15 mins prior to radioligand addition measured after 1 hr by liquid scintillation counting relative to control. The settings on record: Uterus. An outline of the steps:
as §1

The target is the same in assay [7]. Description: Displacement of [6,7-3H]-17beta-estadiol from estrogen receptor in Tuck No. 1 mouse uterine cytosol at 100 molar ratio of compound/radioligand incubated 15 mins prior to radioligand addition measured after 1 hr by liquid scintillation counting relative to control. Conditions: Uterus. An outline of the steps:
as §1

Assay [8] relates to Rattus norvegicus. Description: Antiestrogenic activity in immature Wistar rat assessed as reduction of 17beta-estradiol-induced mean uterine weight at 10 molar ratio of compound/17beta-estradiol, sc qd for 3 days (reference value: 64.4 +/- 3.5 mg). It is filed as functional. An outline of the steps: as §2
Assay [9] has as its target T1, Estrogen receptor (Mus musculus). Description: Displacement of [6,7-3H]-17beta-estadiol from estrogen receptor in Tuck No. 1 mouse uterine cytosol at 1 molar ratio of compound/radioligand incubated 15 mins prior to radioligand addition measured after 1 hr by liquid scintillation counting relative to control. Conditions: Uterus. In outline: as §1
For assay [10] the target is unchanged. In words: Displacement of [6,7-3H]-17beta-estadiol from estrogen receptor in Tuck No. 1 mouse uterine cytosol at 3.16 molar ratio of compound/radioligand incubated 15 mins prior to radioligand addition measured after 1 hr by liquid scintillation counting relative to control. Conditions: Uterus. An outline of the steps: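 Uteri from Tuck No. 1 mice (6 weeks old, ovariectomized, used 1 week later) pulverized and homogenized at 4 °C in 0.01 M Tris pH 7.4 with EDTA and dithiothreitol; 105000g, 1 h cytosol. Compound preincubated with cytosol 15 min at 5-7 °C, then [6,7-3H]-estradiol added for 1 h. 10-30% sucrose gradients spun 275000g, 15 h; % inhibition computed from 8S-peak cpm normalized to total gradient cpm versus control.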

Assay [11] has as its system Mus musculus. In words: Antiestrogenic activity in immature Tuck No. 1 mouse assessed as reduction of 17beta-estradiol-induced mean uterine weight at 10 molar ratio of compound/17beta-estradiol, sc qd for 3 days (reference value: 25.5 +/- 1.9 mg). It is filed as functional.

Turning to `C[C@]12CC[C@@H]3c4ccc(O)cc4/C(=N\NC(N)=S)C[C@H]3[C@@H]1CC[C@@H]2O`, the Activity is 54% in [1], 34.3 mg with Mus musculus [2] and 77.7 mg with Rattus norvegicus [3].

For the compound `Cc1cc(O)cc2c1[C@H]1CC[C@]3(C)[C@@H](O)CC[C@H]3[C@@H]1C=C2c1ccccc1`, the Activity in the assay on Rattus norvegicus [4] came to 97.1 mg; in the assay with Mus musculus [5], 32.9 mg; in assay [6], 18%; in [7] it was 87%.

In the case of `C[C@]12CC[C@@H]3c4ccc(O)cc4C(c4ccccc4)=C[C@H]3[C@@H]1CC[C@@H]2O`, the Activity was found to be 74.1 mg in the assay on Rattus norvegicus [8]; 3% in assay [1]; 66% in [9]; 13% in assay [10]; 28.6 mg in the assay on Mus musculus [11].

Take `C[C@]12CC[C@@H]3c4ccc(O)cc4/C(=N\N4C(=N)SCC4=O)C[C@H]3[C@@H]1CC[C@@H]2O`: the results for the Activity (in [1]; in the assay with Mus musculus [11]) were 84% and 28.4 mg, respectively.

With `C[C@]12CC[C@@H]3c4ccc(O)cc4C(=O)C[C@H]3[C@@H]1CC[C@@H]2O`, the Activity in assay [10] was found to be 38%.

As for `Cc1cc(OCCN(C)C)cc2c1[C@H]1CC[C@]3(C)[C@@H](O)CC[C@H]3[C@@H]1C=C2c1ccccc1`, the Activity in assay [6] amounted to 88%.

As to `Cc1cc(O)cc2c1[C@H]1CC[C@]3(C)[C@@H](O)CC[C@H]3[C@@H]1CC2=O`, the Activity in [6] amounted to 14%; in [7] it was 38%.

As for `CN(C)CCOc1ccc2c(c1)C(c1ccccc1)=C[C@@H]1[C@@H]2CC[C@]2(C)[C@@H](O)CC[C@@H]12`, the Activity in assay [6] is 103%.

Take `CCN(CC)CCOc1ccc2c(c1)C(Cc1ccccc1)=C[C@@H]1[C@@H]2CC[C@]2(C)[C@@H](O)CC[C@@H]12`: in assay [6], the Activity was found to be 89%.

For the compound `CN(C)CCOc1ccc2c(c1)C(=O)C[C@@H]1[C@@H]2CC[C@]2(C)[C@@H](O)CC[C@@H]12`, in [6], the Activity is 66%.

Turning to `CCN(CC)CCOc1ccc2c(c1)C(c1ccccc1)=C[C@@H]1[C@@H]2CC[C@]2(C)[C@@H](O)CC[C@@H]12`, in assay [6], the Activity worked out at 101%.
